# According to ChEMBL document CHEMBL4765349, “Design, synthesis and biological evaluation of novel N-sulfonylamidine-based derivatives as c-Met inhibitors via Cu-catalyzed three-component reaction” (Eur J Med Chem, 2020):
# The source made the active and inactive calls. No cut-off for these calls is given here.
# Legend:
# [1] = tested on: A549; assay: Induction of cell cycle arrest in human A549 cells assessed as increased accumulation of cells at G2/M phase measured after 24 hrs by Propidium iodide stain based Flow cytometry assay; format: functional; conditions: dose 0.25-1 µM
# Method in brief: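 A549 cells exposed to vehicle or 0.25, 0.5 or 1.0 µM compound. DNA content measured by propidium iodide staining with RNase and flow cytometry, and the G2/M fraction was scored.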
# [2] = target: Vascular endothelial growth factor receptor 3 (Homo sapiens, UniProt P35916); assay: Inhibition of FLT-4 (unknown origin) using poly (Glu, Tyr)4:1 as substrate in presence of ATP measured after 30 mins by HTRF assay
# Method in brief: (§1)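 Kinase inhibition measured by homogeneous time-resolved fluorescence (HTRF) across a panel of Ron, ALK and other tyrosine kinases, with IC50 as the read-out.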
# [3] = Oral bioavailability in Balb/c mouse at 8 mg/kg measured after 24 hrs by LC/MS/MS analysis; format: ADME, organism-based; conditions: in vivo
# Method in brief: (§2)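 BALB/c mice dosed once orally at 8 mg/kg or intravenously at 2 mg/kg. Plasma concentration followed over time, and Cmax, Tmax, AUC0-∞, elimination half-life, clearance and oral bioavailability were derived from it.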
# [4] = Selectivity index, ratio of IC50 for human FHC cells assessed as inhibition of cell proliferation to IC50 of HT-29 cells assessed as inhibition of cell proliferation; format: toxicity; conditions: FHC cells versus HT-29 cells, read-out: Selectivity Index
# [5] = tested on: FHC; assay: Cytotoxicity against human FHC cells assessed as inhibtion of cell proliferation measured after 72 hrs by MTT assay
# [6] = Toxicity in Balb/c mouse assessed as allergic reaction at 100 to 200 mg/kg, ip measured after 15 days; format: organism-based; conditions: in vivo, 360 h, dose 100-200 mg/kg, time 15 day
# Method in brief: (§3)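 Acute toxicity in 8-week-old male BALB/c mice, randomized into groups of n = 10. Single intraperitoneal dose on day 0 of vehicle or 100, 200, 300 or 400 mg/kg, plus an untreated control group. Mice watched for 15 days for deaths, abnormalities, anaphylactic or allergic reactions and body weight loss.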
# [7] = tested on: A549; assay: Induction of apoptosis in human A549 cells assessed as early apoptosis at 1 uM measured after 12 hrs by Annexin V-FITC/ Propidium iodide stain based flow cytometry assay relative to control; format: functional
# Method in brief: (§4)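 Cells double-stained with FITC-annexin V and propidium iodide, then flow cytometry gave the percentages of early and late apoptotic cells.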
# [8] = Toxicity in Balb/c mouse assessed as body weight at 100 to 200 mg/kg, ip measured after 15 days; format: organism-based; conditions: in vivo, 360 h, dose 100-200 mg/kg, time 15 day; method in brief: as §3
# [9] = Selectivity index, ratio of IC50 for human HUVEC cells assessed as inhibition of cell proliferation to IC50 of HT-29 cells assessed as inhibition of cell proliferation; format: toxicity; conditions: HUVEC cells versus HT-29 cells, read-out: Selectivity Index
# [10] = Clearance in Balb/c mouse at 8 mg/kg, po measured after 24 hrs by LC/MS/MS analysis; format: ADME, organism-based; conditions: in vivo
# Method in brief: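 Clearance from the plasma profile of BALB/c mice after a single oral dose of 8 mg/kg.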
# [11] = target: Hepatocyte growth factor receptor (Homo sapiens, UniProt P08581); assay: Inhibition of human c-MET phosphorylation in human A549 cells measured after 1 hr by western blot analysis; conditions: dose 2-8 µmol/L
# [12] = target: Platelet-derived growth factor receptor beta (Homo sapiens, UniProt P09619); assay: Inhibition of PDGFR beta (unknown origin) using poly (Glu, Tyr)4:1 as substrate in presence of ATP measured after 30 mins by HTRF assay; method in brief: as §1
# [13] = target: Platelet-derived growth factor receptor alpha (Homo sapiens, UniProt P16234); assay: Inhibition of PDGFR alpha (unknown origin) using poly (Glu, Tyr)4:1 as substrate in presence of ATP measured after 30 mins by HTRF assay; method in brief: as §1
# [14] = Toxicity in Balb/c mouse assessed as no abnormality at 100 to 200 mg/kg, ip measured after 15 days; format: organism-based; conditions: in vivo, 360 h, dose 100-200 mg/kg, time 15 day; method in brief: as §3
# [15] = AUC (0 to infinity) in Balb/c mouse at 8 mg/kg, po measured after 24 hrs by LC/MS/MS analysis; format: ADME, organism-based; set-up: route oral, time 24 hrs, dose 8 mg/kg; conditions: in vivo; method in brief: as §2
# [16] = Toxicity in Balb/c mouse assessed as survival rate at 200 mg/kg, ip measured after 15 days; format: organism-based; conditions: in vivo, time 15 day
# Method in brief: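 Acute toxicity: 8-week-old male BALB/c mice, randomized in groups of n = 10, given a single intraperitoneal injection on day zero (vehicle only, 100, 200, 300 or 400 mg/kg). A further untreated group served as normal control. Survival on day 15 was reported as a percentage.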
# [17] = target: Macrophage-stimulating protein receptor (Homo sapiens, UniProt Q04912); assay: Inhibition of Ron (unknown origin) using poly (Glu, Tyr)4:1 as substrate in presence of ATP measured after 30 mins by HTRF assay; method in brief: as §1
# [18] = Cmax in Balb/c mouse at 2 mg/kg, iv measured after 24 hrs by LC/MS/MS analysis; format: ADME, organism-based; set-up: route intravenous, dose 2 mg/kg, time 24 hrs; conditions: in vivo; method in brief: as §2
# [19] = tested on: HUVEC; assay: cells; conditions: Homo sapiens, 72 h
# [20] = target: ALK tyrosine kinase receptor (Homo sapiens, UniProt Q9UM73); assay: Inhibition of ALK (unknown origin) using poly (Glu, Tyr)4:1 as substrate in presence of ATP measured after 30 mins by HTRF assay; method in brief: as §1
# [21] = tested on: A549; assay: Induction of apoptosis in human A549 cells assessed as late apoptosis at 1 uM measured after 12 hrs by Annexin V-FITC/ Propidium iodide stain based flow cytometry assay relative to control; format: functional; method in brief: as §4
# [22] = tested on: MKN-45; assay: Cytotoxicity against human MKN-45 cells assessed as inhibition of cell proliferation measured after 72 hrs by MTT assay; format: functional, cell-based; conditions: MKN-45, 72 h
# [23] = Tmax in Balb/c mouse at 8 mg/kg, po measured after 24 hrs by LC/MS/MS analysis; format: ADME, organism-based; conditions: in vivo; method in brief: as §2
# [24] = Half life in Balb/c mouse at 2 mg/kg, iv measured after 24 hrs by LC/MS/MS analysis; format: ADME, organism-based; conditions: in vivo; method in brief: as §2
# [25] = tested on: A549; assay: Induction of apoptosis in human A549 cells assessed as early apoptosis measured after 12 hrs by Annexin V-FITC/ Propidium iodide stain based flow cytometry assay; format: functional, cell-based; conditions: dose 0.25-1 µM; method in brief: as §4
# [26] = tested on: A549; assay: Induction of apoptosis in human A549 cells assessed as late apoptosis measured after 12 hrs by Annexin V-FITC/ Propidium iodide stain based flow cytometry assay; format: functional, cell-based; conditions: dose 0.25-1 µM; method in brief: as §4
# [27] = target: Epidermal growth factor receptor (Homo sapiens, UniProt P00533); assay: Inhibition of EGFR (unknown origin) using poly (Glu, Tyr)4:1 as substrate in presence of ATP measured after 30 mins by HTRF assay; method in brief: as §1
# [28] = AUC (0 to infinity) in Balb/c mouse at 2 mg/kg, iv measured after 24 hrs by LC/MS/MS analysis; format: ADME, organism-based; set-up: route intravenous, time 24 hrs, dose 2 mg/kg; conditions: in vivo; method in brief: as §2
# [29] = target: Mast/stem cell growth factor receptor Kit (Homo sapiens, UniProt P10721); assay: Inhibition of c-Kit (unknown origin) using poly (Glu, Tyr)4:1 as substrate in presence of ATP measured after 30 mins by HTRF assay; method in brief: as §1
# [30] = Cmax in Balb/c mouse at 8 mg/kg, po measured after 24 hrs by LC/MS/MS analysis; format: ADME, organism-based; set-up: route oral, time 24 hrs, dose 8 mg/kg; conditions: in vivo; method in brief: as §2
# Chain of Macrophage-stimulating protein receptor (Q04912 25-304 limits assumed): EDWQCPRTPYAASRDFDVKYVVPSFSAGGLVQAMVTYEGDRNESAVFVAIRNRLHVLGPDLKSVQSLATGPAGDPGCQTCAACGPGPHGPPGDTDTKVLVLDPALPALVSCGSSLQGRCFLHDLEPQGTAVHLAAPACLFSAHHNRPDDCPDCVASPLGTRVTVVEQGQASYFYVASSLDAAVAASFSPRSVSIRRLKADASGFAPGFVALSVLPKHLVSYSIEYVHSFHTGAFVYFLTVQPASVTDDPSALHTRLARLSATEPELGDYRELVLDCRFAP
# Chain of Macrophage-stimulating protein receptor (Q04912 310-1400 limits assumed): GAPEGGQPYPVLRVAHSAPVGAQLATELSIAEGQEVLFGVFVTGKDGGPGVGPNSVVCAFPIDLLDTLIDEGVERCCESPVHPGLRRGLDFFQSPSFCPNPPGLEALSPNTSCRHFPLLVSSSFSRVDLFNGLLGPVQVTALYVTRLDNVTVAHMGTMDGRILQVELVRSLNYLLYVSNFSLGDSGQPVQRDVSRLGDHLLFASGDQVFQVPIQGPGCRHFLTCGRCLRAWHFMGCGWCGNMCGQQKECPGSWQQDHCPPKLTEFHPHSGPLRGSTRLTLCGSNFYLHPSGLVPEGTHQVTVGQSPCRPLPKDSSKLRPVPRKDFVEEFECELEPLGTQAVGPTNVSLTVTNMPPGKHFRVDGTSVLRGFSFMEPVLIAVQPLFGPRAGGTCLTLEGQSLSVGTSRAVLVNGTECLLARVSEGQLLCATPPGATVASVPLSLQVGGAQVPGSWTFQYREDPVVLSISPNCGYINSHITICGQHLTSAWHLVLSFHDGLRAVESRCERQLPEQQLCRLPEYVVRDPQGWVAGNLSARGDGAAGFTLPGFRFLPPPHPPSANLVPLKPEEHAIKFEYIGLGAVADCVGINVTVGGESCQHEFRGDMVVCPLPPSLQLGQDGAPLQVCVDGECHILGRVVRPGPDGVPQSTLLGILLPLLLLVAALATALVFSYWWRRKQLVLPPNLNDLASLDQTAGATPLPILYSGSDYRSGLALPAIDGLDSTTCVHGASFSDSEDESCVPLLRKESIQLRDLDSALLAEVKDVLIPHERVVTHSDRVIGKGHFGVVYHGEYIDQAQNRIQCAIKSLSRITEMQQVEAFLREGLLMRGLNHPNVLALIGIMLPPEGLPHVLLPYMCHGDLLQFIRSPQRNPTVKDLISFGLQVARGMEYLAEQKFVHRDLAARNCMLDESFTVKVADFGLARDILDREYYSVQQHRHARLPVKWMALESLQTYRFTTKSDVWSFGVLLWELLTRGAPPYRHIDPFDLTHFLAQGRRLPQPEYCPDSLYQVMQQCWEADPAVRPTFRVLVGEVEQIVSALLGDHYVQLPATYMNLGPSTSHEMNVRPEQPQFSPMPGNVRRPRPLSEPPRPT
# Chain of Hepatocyte growth factor receptor (P08581 whole entry): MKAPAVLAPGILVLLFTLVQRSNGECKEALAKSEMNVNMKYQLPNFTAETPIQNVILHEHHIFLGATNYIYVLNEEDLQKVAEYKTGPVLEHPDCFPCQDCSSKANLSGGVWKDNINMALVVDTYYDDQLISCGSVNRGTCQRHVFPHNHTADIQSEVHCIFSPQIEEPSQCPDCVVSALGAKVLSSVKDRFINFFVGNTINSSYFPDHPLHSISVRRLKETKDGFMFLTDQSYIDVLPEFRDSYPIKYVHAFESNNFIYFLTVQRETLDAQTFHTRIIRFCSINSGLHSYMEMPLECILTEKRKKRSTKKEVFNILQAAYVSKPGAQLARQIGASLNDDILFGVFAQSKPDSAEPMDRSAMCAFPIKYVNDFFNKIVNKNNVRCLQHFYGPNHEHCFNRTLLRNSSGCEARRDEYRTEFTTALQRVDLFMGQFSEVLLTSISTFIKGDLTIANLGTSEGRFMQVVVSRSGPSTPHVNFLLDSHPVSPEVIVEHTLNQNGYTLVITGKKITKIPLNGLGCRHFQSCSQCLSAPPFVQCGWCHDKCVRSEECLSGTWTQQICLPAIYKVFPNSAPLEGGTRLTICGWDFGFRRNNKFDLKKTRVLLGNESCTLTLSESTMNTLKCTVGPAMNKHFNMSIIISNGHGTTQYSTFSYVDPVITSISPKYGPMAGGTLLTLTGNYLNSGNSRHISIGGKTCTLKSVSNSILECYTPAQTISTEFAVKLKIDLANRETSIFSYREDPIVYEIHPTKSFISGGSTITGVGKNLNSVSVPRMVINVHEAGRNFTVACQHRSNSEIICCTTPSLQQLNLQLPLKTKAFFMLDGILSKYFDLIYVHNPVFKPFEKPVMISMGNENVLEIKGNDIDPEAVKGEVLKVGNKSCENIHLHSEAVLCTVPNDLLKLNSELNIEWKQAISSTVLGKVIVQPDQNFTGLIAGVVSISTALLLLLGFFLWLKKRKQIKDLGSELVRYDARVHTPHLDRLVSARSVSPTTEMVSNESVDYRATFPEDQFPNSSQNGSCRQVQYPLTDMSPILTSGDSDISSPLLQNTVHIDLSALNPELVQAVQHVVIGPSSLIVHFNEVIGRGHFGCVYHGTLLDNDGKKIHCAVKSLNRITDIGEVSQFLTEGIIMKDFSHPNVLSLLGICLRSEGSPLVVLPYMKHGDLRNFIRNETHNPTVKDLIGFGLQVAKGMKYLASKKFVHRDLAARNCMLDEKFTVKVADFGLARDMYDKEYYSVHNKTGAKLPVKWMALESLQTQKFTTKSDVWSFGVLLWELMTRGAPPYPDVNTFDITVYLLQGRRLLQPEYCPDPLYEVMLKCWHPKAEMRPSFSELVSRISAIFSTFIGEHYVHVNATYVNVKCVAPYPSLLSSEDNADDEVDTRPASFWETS
# Chain of Mast/stem cell growth factor receptor Kit (P10721 whole entry): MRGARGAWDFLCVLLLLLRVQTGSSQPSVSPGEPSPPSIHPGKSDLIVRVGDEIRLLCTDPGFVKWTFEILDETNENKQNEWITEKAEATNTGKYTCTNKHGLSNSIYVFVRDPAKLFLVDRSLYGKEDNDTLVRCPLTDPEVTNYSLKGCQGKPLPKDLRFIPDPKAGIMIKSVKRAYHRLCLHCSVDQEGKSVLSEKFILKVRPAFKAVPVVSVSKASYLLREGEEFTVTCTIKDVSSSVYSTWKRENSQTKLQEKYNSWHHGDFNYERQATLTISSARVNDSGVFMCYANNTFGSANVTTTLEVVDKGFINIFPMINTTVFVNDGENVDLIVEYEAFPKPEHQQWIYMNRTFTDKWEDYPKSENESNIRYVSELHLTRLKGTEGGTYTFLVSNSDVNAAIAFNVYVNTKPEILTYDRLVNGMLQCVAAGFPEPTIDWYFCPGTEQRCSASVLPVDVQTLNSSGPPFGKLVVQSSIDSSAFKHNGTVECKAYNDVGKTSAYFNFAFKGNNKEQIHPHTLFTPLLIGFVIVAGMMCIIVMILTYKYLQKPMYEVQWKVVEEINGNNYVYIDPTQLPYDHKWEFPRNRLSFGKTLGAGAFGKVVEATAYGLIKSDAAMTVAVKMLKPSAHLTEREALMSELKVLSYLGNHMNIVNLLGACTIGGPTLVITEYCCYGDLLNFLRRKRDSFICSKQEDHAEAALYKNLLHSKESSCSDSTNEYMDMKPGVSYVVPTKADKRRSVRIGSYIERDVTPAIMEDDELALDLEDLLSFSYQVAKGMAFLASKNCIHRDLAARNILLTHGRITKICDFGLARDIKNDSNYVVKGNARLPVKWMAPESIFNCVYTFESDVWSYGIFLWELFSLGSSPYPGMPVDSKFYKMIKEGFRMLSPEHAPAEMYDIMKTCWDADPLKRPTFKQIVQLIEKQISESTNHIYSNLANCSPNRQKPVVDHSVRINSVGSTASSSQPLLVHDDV
# Chain of Vascular endothelial growth factor receptor 3 (P35916 whole entry): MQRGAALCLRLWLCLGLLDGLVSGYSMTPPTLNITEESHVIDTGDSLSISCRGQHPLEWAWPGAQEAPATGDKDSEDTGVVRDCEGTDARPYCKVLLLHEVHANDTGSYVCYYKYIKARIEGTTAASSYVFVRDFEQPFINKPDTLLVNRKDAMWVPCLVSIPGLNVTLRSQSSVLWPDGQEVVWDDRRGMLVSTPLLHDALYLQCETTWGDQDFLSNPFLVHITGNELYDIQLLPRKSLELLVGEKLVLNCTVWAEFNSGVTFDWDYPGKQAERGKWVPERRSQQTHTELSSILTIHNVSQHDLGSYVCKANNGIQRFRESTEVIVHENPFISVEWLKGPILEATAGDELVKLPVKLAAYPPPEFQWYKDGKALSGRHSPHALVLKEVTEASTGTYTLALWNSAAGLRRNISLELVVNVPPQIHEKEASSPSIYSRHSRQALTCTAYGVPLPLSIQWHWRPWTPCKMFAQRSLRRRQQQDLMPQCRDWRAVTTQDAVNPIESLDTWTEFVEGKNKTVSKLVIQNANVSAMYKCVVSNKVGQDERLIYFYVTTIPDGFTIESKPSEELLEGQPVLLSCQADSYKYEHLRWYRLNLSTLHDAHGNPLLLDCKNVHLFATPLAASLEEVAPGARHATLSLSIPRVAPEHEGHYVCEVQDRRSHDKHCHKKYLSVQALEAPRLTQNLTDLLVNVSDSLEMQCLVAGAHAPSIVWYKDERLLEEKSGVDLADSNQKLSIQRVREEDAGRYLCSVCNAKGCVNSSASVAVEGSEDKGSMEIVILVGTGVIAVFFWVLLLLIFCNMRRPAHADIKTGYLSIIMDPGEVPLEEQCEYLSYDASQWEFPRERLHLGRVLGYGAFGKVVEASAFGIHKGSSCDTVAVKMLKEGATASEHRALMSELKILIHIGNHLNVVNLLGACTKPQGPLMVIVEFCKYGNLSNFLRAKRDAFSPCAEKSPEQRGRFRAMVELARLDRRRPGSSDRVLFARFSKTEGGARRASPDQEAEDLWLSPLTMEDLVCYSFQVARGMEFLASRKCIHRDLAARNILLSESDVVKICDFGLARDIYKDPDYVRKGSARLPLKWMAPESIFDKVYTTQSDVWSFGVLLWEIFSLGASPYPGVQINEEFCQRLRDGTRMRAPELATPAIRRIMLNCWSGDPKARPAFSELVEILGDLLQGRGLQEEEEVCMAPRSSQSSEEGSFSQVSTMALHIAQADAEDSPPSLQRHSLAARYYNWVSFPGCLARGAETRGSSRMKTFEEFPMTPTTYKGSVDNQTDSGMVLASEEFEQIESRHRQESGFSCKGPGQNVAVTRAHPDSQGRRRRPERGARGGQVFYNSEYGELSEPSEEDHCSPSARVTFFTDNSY
compound,measurement,setting,value
COCC/C(=N\S(=O)(=O)Cc1ccc(Cl)cc1)Nc1ccc(Oc2ccnc3cc(OCCCN4CCOCC4)c(OC)cc23)c(F)c1,Activity,[1],Dose-dependent effect
same,IC50,[2],358 nM
same,bioavailability,[3],74%
same,selectivity ratio,[4],19.1
same,IC50,[5],6120 nM
same,Activity,[6],Non-Toxic
same,Activity,[7],15.69%
same,Activity,[8],Non-Toxic
same,selectivity ratio,[9],4.2
same,CL/F,[10],19.7 mL/min/kg
same,inhibition,[11],Active
same,IC50,[12],565 nM
same,IC50,[13],384 nM
same,Activity,[14],Non-Toxic
same,AUC,[15],6.8 µg/h/mL
same,survival at 360 h,[16],100%
same,IC50,[17],412 nM
same,Cmax,[18],676 ng/mL
same,IC50,[19],1350 nM
same,IC50,[20],> 10000 nM
same,Activity,[21],30.99%
same,IC50,[22],480 nM
same,Tmax,[23],2.5 h
same,half-life,[24],1.8 h
same,Activity,[25],Dose-dependent effect
same,Activity,[26],Dose-dependent effect
same,IC50,[27],> 10000 nM
same,AUC,[28],2.3 µg/h/mL
same,IC50,[29],4.26 nM
same,Cmax,[30],1230 ng/mL
